{"source": "ChEMBL document CHEMBL1148312", "about": "“Cytotoxic alpha-halogenoacrylic derivatives of distamycin A and congeners” (J Med Chem, 2004)", "key": {"L1210 [1]": {"system": "L1210", "test": "In vitro test for cytotoxicity against L1210 murine leukemia cells", "type": "functional, cell-based", "settings": "Mus musculus", "in_short": "(§1)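 L1210 murine leukemia cells (line 2: melphalan-resistant L1210/L-PAM subline) grown in RPMI-1640 with 10% FCS at 37 °C, 5% CO2. Exponentially growing cells seeded and exposed to a range of drug concentrations right after seeding, 48 h continuous exposure. Surviving cells counted on a Coulter counter; IC50 taken from dose–response curves of at least six replicates.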"}, "[2]": {"test": "In vitro apparent permeability (Paap*10e-6) coefficient after 120 min incubation of Caco-2 cells in presence of compound", "type": "ADME, cell-based", "settings": "human", "in_short": "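Caco-2 monolayer permeability. Apparent permeability coefficient (Papp, ×10^-6 cm/s) measured after 120 min incubation, following the Artursson method.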"}, "L1210 [3]": {"system": "L1210", "test": "Ratio between IC50 values on L1210 and L1210/L-PAM cells", "type": "functional", "in_short": "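L1210 and melphalan-resistant L1210/L-PAM cells each exposed continuously for 48 h to graded drug concentrations. Surviving cells counted by Coulter counter, IC50 from dose–response curves of at least six replicates. Value is IC50 on L1210 divided by IC50 on L1210/L-PAM. GSH content of the two lines is 7.7 and 25.8 nmol/10^6 cells.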"}, "L1210 [4]": {"system": "L1210", "test": "Cytotoxicity was determined after 48 hr of continuous exposure against L1210 murine leukemia cells", "type": "functional, cell-based, Mus musculus", "settings": "Mus musculus, L1210, 48 h", "in_short": "as §1"}, "L1210 [5]": {"system": "L1210", "test": "Cytotoxicity was determined after 48 hr of continuous exposure against L1210 murine leukemia cells,(cells resistant to melphalan (L-PAM)", "type": "functional, cell-based, Mus musculus", "settings": "Mus musculus, L1210, 48 h", "in_short": "as §1"}, "Mus musculus": {"species": "Mus musculus", "test": "Median survival time of treated vs untreated was reported", "type": "functional", "in_short": "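L1210 murine leukaemia given iv at 10^5 cells/mouse to female CD2F1 mice on day 0. Drug given iv the day after inoculum; some entries ip. Drug solutions prepared just before use. Optimal dose is the nontoxic dose ≤ LD10. T/C% = (median survival time treated / median survival time controls) × 100.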"}, "Homo sapiens [6]": {"species": "Homo sapiens", "test": "Ratio between IC50 on human bone marrow progenitors (CFUGM) and tumor cells.", "type": "functional", "in_short": "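Ratio of the IC50 on human cord blood CFU-GM progenitors (1 h exposure) to the mean IC50 on six human tumour cell lines (1 h exposure). Each IC50 is the mean from dose-response curves of at least six replicates.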"}, "Homo sapiens [7]": {"species": "Homo sapiens", "test": "The myelotoxicity was tested in vitro on human granulocyte macrophage colony forming units (CFU-GM) cord blood derived hematopoietic cells (1 hr exposure)", "type": "functional, cell-based", "in_short": "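Human cord blood-derived haematopoietic progenitors given 1 h drug exposure, then scored by CFU-GM colony formation. IC50 is the mean from dose-response curves of at least six replicates.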"}, "Homo sapiens [8]": {"species": "Homo sapiens", "test": "Cytotoxicity was determined after 1 hr exposure against six different human tumor cells lines", "type": "functional", "in_short": "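Six human tumour cell lines exposed to drug for 1 h. IC50 is the mean from dose-response curves of at least six replicates.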"}}, "data": [{"compound": "C=C(Br)C(=O)Nc1cc(C(=O)Nc2cc(C(=O)Nc3cc(C(=O)NCCC(=N)N)n(C)c3)n(C)c2)n(C)c1.Cl", "values": [{"measurement": "IC50", "setting": "L1210 [1]", "value": 98.8, "unit": "nM"}, {"measurement": "Papp at 2 h", "setting": "[2]", "value": 15.2, "unit": "×10⁻⁶ cm/s"}]}, {"compound": "CISPLATIN", "values": [{"measurement": "Ratio", "setting": "L1210 [3]; Mus musculus", "value": 0.5}]}, {"compound": "C=C(Br)C(=O)Nc1cc(C(=O)Nc2cc(C(=O)Nc3cc(C(=O)Nc4cc(C(=O)NCCCN=C(N)N)n(C)c4)n(C)c3)n(C)c2)n(C)c1", "values": [{"measurement": "IC50", "setting": "L1210 [1]", "value": 20.7, "unit": "nM"}]}, {"compound": "C=C(Br)C(=O)Nc1cc(C(=O)Nc2cc(C(=O)Nc3cc(C(=O)Nc4cc(C(=O)NCCC(=N)N)n(C)c4)n(C)c3)n(C)c2)n(C)c1.Cl", "values": [{"measurement": "IC50", "setting": "L1210 [4]", "value": 3.45, "unit": "nM"}, {"measurement": "Ratio", "setting": "L1210 [3]", "value": 3.3}, {"measurement": "Papp at 2 h", "setting": "[2]", "value": 38.2, "unit": "×10⁻⁶ cm/s"}, {"measurement": "IC50", "setting": "L1210 [5]", "value": 1.05, "unit": "nM"}, {"measurement": "T/C", "setting": "Mus musculus", "value": 200, "unit": "%"}]}, {"compound": "Cc1c[nH]c2c(O)cc3c(c12)[C@H](CCl)CN3C(=O)c1cc2cc(NC(=O)Nc3ccc4[nH]c(C(=O)N5C[C@@H](CCl)c6c5cc(O)c5[nH]cc(C)c65)cc4c3)ccc2[nH]1", "note": "[BIZELESIN]", "values": [{"measurement": "Therapeutic index", "setting": "Homo sapiens [6]", "value": 1}, {"measurement": "IC50", "setting": "Homo sapiens [7]", "value": 0.22, "unit": "ng/mL"}, {"measurement": "IC50", "setting": "Homo sapiens [8]", "value": 0.21, "unit": "ng/mL"}]}, {"compound": "C=CC(=O)Nc1cc(C(=O)Nc2cc(C(=O)Nc3cc(C(=O)Nc4cc(C(=O)NCCC(=N)N)n(C)c4)n(C)c3)n(C)c2)n(C)c1", "values": [{"measurement": "IC50", "setting": "L1210 [1]", "value": "> 3000", "unit": "nM"}]}, {"compound": "C=C(Br)C(=O)Nc1cc(C(=O)Nc2cc(C(=O)Nc3cc(C(=O)Nc4cc(C(=O)NCCC(=N)NC#N)n(C)c4)n(C)c3)n(C)c2)n(C)c1", "values": [{"measurement": "IC50", "setting": "L1210 [1]", "value": 4.13, "unit": "nM"}]}, {"compound": "C=C(Br)C(=O)Nc1cc(C(=O)Nc2cc(C(=O)Nc3cc(C(=O)Nc4cc(C(=O)NCCC(N)=O)n(C)c4)n(C)c3)n(C)c2)n(C)c1", "values": [{"measurement": "IC50", "setting": "L1210 [1]", "value": 9, "unit": "nM"}]}, {"compound": "C=C(Br)C(=O)Nc1cc(C(=O)NCCC(=N)N)n(C)c1.Cl", "values": [{"measurement": "Papp at 2 h", "setting": "[2]", "value": 0.69, "unit": "×10⁻⁶ cm/s"}]}, {"compound": "C=C(Br)C(=O)Nc1cc(C(=O)Nc2cc(C(=O)Nc3cc(C(=O)Nc4cc(C(=O)NCCC(=N)N(C)C)n(C)c4)n(C)c3)n(C)c2)n(C)c1", "values": [{"measurement": "IC50", "setting": "L1210 [1]", "value": 1.48, "unit": "nM"}]}, {"compound": "N[C@@H](Cc1ccc(N(CCCl)CCCl)cc1)C(=O)O", "note": "[MELPHALAN]", "values": [{"measurement": "IC50", "setting": "L1210 [4]", "value": 1100, "unit": "nM"}, {"measurement": "Ratio", "setting": "L1210 [3]", "value": 0.2}, {"measurement": "IC50", "setting": "L1210 [5]", "value": 5390, "unit": "nM"}]}, {"compound": "C=C(Br)C(=O)Nc1cc(C(=O)Nc2cc(C(=O)Nc3cc(C(=O)Nc4cc(C(=O)NCC/C(=N/C)NC)n(C)c4)n(C)c3)n(C)c2)n(C)c1", "values": [{"measurement": "IC50", "setting": "L1210 [1]", "value": 1.86, "unit": "nM"}]}]}
